Measurements pooled from the literature.
Target: SRSF protein kinase 1 (SRPK1, Homo sapiens, UniProt Q96SB4)

`Cc1noc([C@H]2C[C@@H](c3ccc(C(F)(F)F)cc3)CN(C(=O)N3CCS(=O)(=O)C3)C2)n1` gave a remaining binding of 100% (cell-free assay; competition with immobilised ligand; 1 µM).
With `C[C@@H](c1ccc(-n2cnc3c(N)ncnc32)cc1)N1CCc2nn(C)c(Cc3ccccc3)c2C1=O` the remaining binding was 100% (binding; competition with immobilised ligand; 0.1 µM).
For `C[C@@H]1CCN(c2nccc(-c3cnn4ncccc34)n2)C1`, the remaining binding was 98% (binding; 1 µM).
`FC(F)(F)Oc1cccc(-c2cnc3ccc(-c4ccncc4)nn23)c1` gave a remaining binding of 70% (binding; competition with immobilised ligand; 5 µM).
For `COc1ccnn2ncc(-c3ccnc(N(C)C)n3)c12`, the remaining binding was 85% (binding; 1 µM).
`O=C(NCCCN1CCOCC1)c1ccc(Nc2ncc(Cl)c(-c3ccc(Cl)s3)n2)cc1` gave a remaining binding of 97% (binding; competition with immobilised ligand; 1 µM).
The remaining binding of `COCCOc1nc(-c2ccc(Cl)nc2)nc2c1CN(C(=O)c1ncn3ccccc13)CC2` is reported as 86% (cell-free assay; competition with immobilised ligand; 0.1 µM).
For `COc1cnc(Nc2cccc(S(N)(=O)=O)c2)nc1N1CCN(c2ccccc2)CC1`, the remaining binding was 65% (binding; competition with immobilised ligand; 1 µM).
For `CCOCCn1cc(C(=O)Nc2ccc(-n3nc(-c4cccnc4)cc3C(F)(F)F)cn2)ccc1=O`, the remaining binding was 98% (cell-free assay; competition with immobilised ligand; 1 µM).
The remaining binding of `CCN1CCN(Cc2ccc(C(=O)Nc3ccc(C)c(Oc4ccc5c(c4)CC(=O)N5)c3)cc2C(F)(F)F)CC1` is reported as 98% (binding; competition with immobilised ligand; 1 µM).
`N#Cc1ccc(Nc2ccc3[nH]c(=O)[nH]c3c2)c(Cl)c1` gave a remaining binding of 95% (cell-free assay; competition with immobilised ligand; 1 µM).
`N[C@@H]1CCN(c2nccc(-c3cnn4ncccc34)n2)C1` has a remaining binding of 92% (binding; 1 µM).
For `O=C(NCCCN1CCOCC1)c1ccc(Nc2nccc(-c3cc4ccccc4s3)n2)cc1`, the remaining binding was 100% (binding; competition with immobilised ligand; 1 µM).
For `F[C@@H]1CCN(c2nccc(-c3cnn4ncccc34)n2)C1`, the remaining binding was 100% (binding; 1 µM).
`O=C(NCC1CCOCC1)c1n[nH]cc1NC(=O)c1c(F)cccc1F` has a remaining binding of 68% (binding; competition with immobilised ligand; 1 µM).
`CN(C)c1nccc(-c2cnn3ncccc23)n1` gave a remaining binding of 100% (binding; 1 µM).
`Nc1ncc2c(n1)-c1c([nH]c3ccc(C#CC4CC4)cc13)CCCC2` has a remaining binding of 87% (binding; competition with immobilised ligand; 1 µM).
The remaining binding of `CNC(=O)Nc1ccc2c(c1)[C@@]1(CC2)OC(=O)N(CC(=O)N(Cc2ccc(F)cc2)[C@@H](C)C(F)(F)F)C1=O` is reported as 100% (cell-free assay; competition with immobilised ligand; 1 µM).
The remaining binding of `CN(C)c1nccc(-c2cnc3ncccn23)n1` is reported as 82% (binding; 1 µM).
For `O=C(O)[C@H]1[C@H](Cn2nnc3ccccc3c2=O)CC[C@@H]1C(=O)c1ccc(OCCC2CCOCC2)cc1`, the remaining binding was 79% (cell-free assay; competition with immobilised ligand; 1 µM).
For `O=C(c1ccc(Nc2ncc(Cl)c(-c3ccc(Cl)s3)n2)cc1)N1CCC(N2CCCC2)CC1`, the remaining binding was 93% (binding; competition with immobilised ligand; 1 µM).
